Data published in ChEMBL document CHEMBL5724801, “EUbOPEN Chemogenomics Library - Multiplex” (2024).
Several values for one entry are separate records, joined by “and”; a condition that tells them apart may be missing. Equal values may be shown once.

System: Fibroblast
Assay: Multiplex assay against human fibroblast
Assay type: toxicity, cell-based
Method in brief: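 Live cells carried four stains from seeding: Hoechst33342, BioTracker Green Microtubule Cytoskeleton Dye, MitoTracker Red and Annexin V Alexa Fluor 680. They were imaged on a CQ1 microscope at 37°C and 5% CO2 after compound addition. Using CellPathfinder machine-learning gating, cells were split into Hoechst high-intensity objects or normal cells, normal cells into healthy, pyknosed or fragmented nuclei, and pyknosed cells into mitotic or apoptotic; tubulin, mitochondrial-mass and membrane-permeability phenotypes are per cents of healthy-nucleus cells.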

[1] = 12 h, 1 µM, compound concentration 1 uM
[2] = 12 h, 10 µM, compound concentration 10 uM
[3] = 24 h, 1 µM, compound concentration 1 uM
[4] = 24 h, 10 µM, compound concentration 10 uM
[5] = 48 h, 1 µM, compound concentration 1 uM
[6] = 48 h, 10 µM, compound concentration 10 uM

## CC(C)(O)C(=O)N1CCN(c2ccc(C(F)(F)F)c(C3=C(c4c[nH]c5ccccc45)C(=O)NC3=O)c2)CC1
[1]
  Population Apoptotic (%): 41% and 32%
  Population Fragmented Nuclei (%): 14% and 30%
  Population Healthy Nuclei (%): 68% and 46%
  Population Hoechst High Intensity Objects (%): 2% and 5%
  Population Membrane Permeable-Phenotype (%): 0% and 5%
  Population Mitochondria Different-Phenotype (%): 9% and 5%
  Population Mitotic Cells (%): 58% and 67%
  Population Normal (%): 97% and 94%
  Population Pyknosed Nuclei (%): 17% and 22%
  Population Tubulin-Different-Phenotype (%): 30% and 56%
  Total Cell Count: 144 and 170
[2]
  Population Apoptotic (%): 33% and 35%
  Population Fragmented Nuclei (%): 17% and 26%
  Population Healthy Nuclei (%): 50% and 31%
  Population Hoechst High Intensity Objects (%): 4% and 6%
  Population Mitochondria Different-Phenotype (%): 25% and 10%
  Population Mitotic Cells (%): 66% and 64%
  Population Normal (%): 96% and 93%
  Population Pyknosed Nuclei (%): 32% and 42%
  Population Tubulin-Different-Phenotype (%): 83% and 90%
  Total Cell Count: 125 and 137
[3]
  Population Apoptotic (%): 50% and 31%
  Population Fragmented Nuclei (%): 22% and 31%
  Population Healthy Nuclei (%): 61% and 45%
  Population Hoechst High Intensity Objects (%): 1% and 8%
  Population Membrane Permeable-Phenotype (%): 0% and 2%
  Population Mitochondria Different-Phenotype (%): 3% and 8%
  Population Mitotic Cells (%): 50% and 68%
  Population Normal (%): 98% and 91%
  Population Pyknosed Nuclei (%): 16% and 23%
  Population Tubulin-Different-Phenotype (%): 40% and 58%
  Total Cell Count: 161 and 176
[4]
  Population Apoptotic (%): 26% and 36%
  Population Fragmented Nuclei (%): 24% and 27%
  Population Healthy Nuclei (%): 40% and 33%
  Population Hoechst High Intensity Objects (%): 7% and 3%
  Population Membrane Permeable-Phenotype (%): 2% and 6%
  Population Mitochondria Different-Phenotype (%): 30% and 20%
  Population Mitotic Cells (%): 73% and 63%
  Population Normal (%): 92% and 96%
  Population Pyknosed Nuclei (%): 34% and 39%
  Population Tubulin-Different-Phenotype (%): 79% and 90%
  Total Cell Count: 131 and 138
[5]
  Population Apoptotic (%): 64% and 41%
  Population Fragmented Nuclei (%): 21% and 33%
  Population Healthy Nuclei (%): 61% and 37%
  Population Hoechst High Intensity Objects (%): 5% and 7%
  Population Membrane Permeable-Phenotype (%): 0% and 1%
  Population Mitochondria Different-Phenotype (%): 12% and 15%
  Population Mitotic Cells (%): 36% and 58%
  Population Normal (%): 94% and 92%
  Population Pyknosed Nuclei (%): 17% and 28%
  Population Tubulin-Different-Phenotype (%): 38% and 67%
  Total Cell Count: 155 and 165
[6]
  Population Apoptotic (%): 54%
  Population Fragmented Nuclei (%): 33% and 35%
  Population Healthy Nuclei (%): 27% and 25%
  Population Hoechst High Intensity Objects (%): 12% and 6%
  Population Membrane Permeable-Phenotype (%): 0% and 10%
  Population Mitochondria Different-Phenotype (%): 53% and 30%
  Population Mitotic Cells (%): 45%
  Population Normal (%): 87% and 93%
  Population Pyknosed Nuclei (%): 38% and 40%
  Population Tubulin-Different-Phenotype (%): 93% and 83%
  Total Cell Count: 123 and 129

## Cc1onc(-c2ccccc2Cl)c1C(=O)N(C)c1ccc(Cl)cc1
[1]
  Population Apoptotic (%): 60% and 35%
  Population Fragmented Nuclei (%): 17% and 22%
  Population Healthy Nuclei (%): 68% and 50%
  Population Hoechst High Intensity Objects (%): 7% and 9%
  Population Membrane Permeable-Phenotype (%): 0% and 6%
  Population Mitochondria Different-Phenotype (%): 7% and 8%
  Population Mitotic Cells (%): 39% and 65%
  Population Normal (%): 92% and 90%
  Population Pyknosed Nuclei (%): 13% and 27%
  Population Tubulin-Different-Phenotype (%): 23% and 63%
  Total Cell Count: 178 and 161
[2]
  Population Apoptotic (%): 36% and 37%
  Population Fragmented Nuclei (%): 16% and 24%
  Population Healthy Nuclei (%): 70% and 48%
  Population Hoechst High Intensity Objects (%): 2% and 3%
  Population Membrane Permeable-Phenotype (%): 2% and 5%
  Population Mitochondria Different-Phenotype (%): 6% and 11%
  Population Mitotic Cells (%): 63% and 62%
  Population Normal (%): 97% and 96%
  Population Pyknosed Nuclei (%): 13% and 27%
  Population Tubulin-Different-Phenotype (%): 29% and 64%
  Total Cell Count: 144 and 151
[3]
  Population Apoptotic (%): 44% and 39%
  Population Fragmented Nuclei (%): 18% and 22%
  Population Healthy Nuclei (%): 65% and 54%
  Population Hoechst High Intensity Objects (%): 7% and 12%
  Population Membrane Permeable-Phenotype (%): 0% and 8%
  Population Mitochondria Different-Phenotype (%): 1% and 4%
  Population Mitotic Cells (%): 55% and 60%
  Population Normal (%): 92% and 87%
  Population Pyknosed Nuclei (%): 16% and 23%
  Total Cell Count: 178 and 182
[4]
  Population Apoptotic (%): 20% and 54%
  Population Fragmented Nuclei (%): 16% and 21%
  Population Healthy Nuclei (%): 76% and 55%
  Population Hoechst High Intensity Objects (%): 2% and 4%
  Population Membrane Permeable-Phenotype (%): 1% and 6%
  Population Mitochondria Different-Phenotype (%): 4% and 6%
  Population Mitotic Cells (%): 80% and 45%
  Population Normal (%): 97% and 95%
  Population Tubulin-Different-Phenotype (%): 32% and 59%
  Total Cell Count: 134 and 149
[5]
  Population Apoptotic (%): 76% and 48%
  Population Fragmented Nuclei (%): 26% and 28%
  Population Healthy Nuclei (%): 62% and 54%
  Population Hoechst High Intensity Objects (%): 9% and 11%
  Population Membrane Permeable-Phenotype (%): 0% and 10%
  Population Mitochondria Different-Phenotype (%): 1% and 6%
  Population Mitotic Cells (%): 23% and 51%
  Population Normal (%): 90% and 88%
  Population Pyknosed Nuclei (%): 10% and 17%
  Population Tubulin-Different-Phenotype (%): 22% and 51%
  Total Cell Count: 185 and 188
[6]
  Population Apoptotic (%): 44% and 65%
  Population Fragmented Nuclei (%): 25% and 31%
  Population Healthy Nuclei (%): 68% and 55%
  Population Hoechst High Intensity Objects (%): 4% and 1%
  Population Membrane Permeable-Phenotype (%): 0% and 8%
  Population Mitochondria Different-Phenotype (%): 3% and 6%
  Population Mitotic Cells (%): 55% and 35%
  Population Normal (%): 95% and 98%
  Population Pyknosed Nuclei (%): 6% and 12%
  Population Tubulin-Different-Phenotype (%): 34% and 53%
  Total Cell Count: 141 and 166
